Activity calls are given as the source filed them.
Columns and labels:
Saccharomyces cerevisiae [1] = assay: Antifungal activity against Saccharomyces cerevisiae BY4741 harboring MTF1 YMR228W mutant gene by spectrophotometry; type: functional
Method in brief: (§1)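 Haploid MATa BY4741 KanMX4 deletion strains pinned from frozen stocks into YPD + G418 (150 mg/liter), grown 3 days at 28°C to confluence, then pin-replicated into SC liquid with no drug or sordarin derivative GM193663 (2 ng/ml sensitivity; 62.5 ng/ml resistance). 28°C, OD595 read every 24 h for 5 days; growth scored relative to wild type on same plate and to untreated mutant.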

Saccharomyces cerevisiae [2] = assay: Antifungal activity against Saccharomyces cerevisiae BY4741 harboring YSC83 YHR017W mutant gene by spectrophotometry; type: functional
Method in brief: (§2)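 Deletion strains from the nonessential haploid MATa BY4741 collection (KanMX4 replacement) were grown in YPD with G418 at 28°C for 3 days, then pinned into liquid SC with or without sordarin derivative GM193663 (2 ng/ml for sensitivity, 62.5 ng/ml for resistance). Cultures were kept at 28°C and read at OD595 every 24 h for 5 days. Growth was scored against wild type on the same plate and against the drug-free control. Hits were retested at least in duplicate.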

Saccharomyces cerevisiae [3] = assay: Antifungal activity against Saccharomyces cerevisiae BY4741 harboring DIA4 YHR011W mutant gene by spectrophotometry; type: functional
Method in brief: (§3)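 Screen of BY4741 KanMX4 deletion strains pre-grown 3 days at 28°C in YPD with G418 (150 mg/liter), then pinned into liquid SC containing GM193663. The sensitivity screen used 2 ng/ml; the resistance screen used 62.5 ng/ml, with validation at 62.5, 125 and 500 ng/ml. OD595 was read every 24 h over 5 days at 28°C. Growth was scored relative to wild type and to drug-free controls. Retests were at least in duplicate.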

Saccharomyces cerevisiae [4] = assay: Antifungal activity against Saccharomyces cerevisiae BY4741 harboring COQ1 YBR003W mutant gene by spectrophotometry; type: functional; method in brief: as §3
Saccharomyces cerevisiae [5] = assay: Antifungal activity against Saccharomyces cerevisiae BY4741 harboring deletion mutation in dph4 gene at 100 ng/ml by plate assay; type: functional, organism-based
Method in brief: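 Spot test on solid SC glucose plates with or without 100 ng/ml sordarin. Drops of 10^5 cells plus 10-fold serial dilutions of each dph deletion strain were spotted alongside the parental strain. Plates were incubated at 28°C for 6 days and imaged every 24 h.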

Saccharomyces cerevisiae [6] = assay: Antifungal activity against Saccharomyces cerevisiae BY4741 harboring YLR202C mutation in unknown gene by spectrophotometry; type: functional; method in brief: as §2
Saccharomyces cerevisiae [7] = assay: Antifungal activity against Saccharomyces cerevisiae BY4741 harboring YDL062W mutation in unknown gene by spectrophotometry; type: functional; method in brief: as §1
Saccharomyces cerevisiae [8] = assay: Antifungal activity against Saccharomyces cerevisiae BY4741 harboring TOK1 YJL093C mutant gene by spectrophotometry; type: functional; method in brief: as §1
Saccharomyces cerevisiae [9] = assay: Antifungal activity against Saccharomyces cerevisiae BY4741 harboring SEM1 YDR363W-A mutant gene by spectrophotometry; type: functional; method in brief: as §1
Saccharomyces cerevisiae [10] = assay: Antifungal activity against Saccharomyces cerevisiae BY4741 harboring DSK2 YMR276W mutant gene by spectrophotometry; type: functional; method in brief: as §3
Saccharomyces cerevisiae [11] = assay: Antifungal activity against Saccharomyces cerevisiae BY4741 harboring YOL079W mutation in unknown gene by spectrophotometry; type: functional; method in brief: as §2
Saccharomyces cerevisiae [12] = assay: Antifungal activity against Saccharomyces cerevisiae BY4741 harboring RAM1 YDL090C mutant gene by spectrophotometry; type: functional; method in brief: as §1
Saccharomyces cerevisiae [13] = assay: Antifungal activity against Saccharomyces cerevisiae BY4741 harboring MHP1 YJL042W mutant gene by spectrophotometry; type: functional; method in brief: as §3
Saccharomyces cerevisiae [14] = assay: Antifungal activity against Saccharomyces cerevisiae BY4741 harboring UBX3 YDL091C mutant gene by spectrophotometry; type: functional; method in brief: as §1
Saccharomyces cerevisiae [15] = assay: Antifungal activity against Saccharomyces cerevisiae BY4741 harboring SBE2 YDR351W mutant gene by spectrophotometry; type: functional; method in brief: as §1
Saccharomyces cerevisiae [16] = assay: Antifungal activity against Saccharomyces cerevisiae BY4741 harboring LYS14 YDR034C mutant gene by spectrophotometry; type: functional; method in brief: as §3
Saccharomyces cerevisiae [17] = assay: Antifungal activity against Saccharomyces cerevisiae BY4741 harboring YHL041W mutation in unknown gene by spectrophotometry; type: functional; method in brief: as §2
Saccharomyces cerevisiae [18] = assay: Antifungal activity against Saccharomyces cerevisiae BY4741 harboring YHR151C mutation in unknown gene by spectrophotometry; type: functional; method in brief: as §2
Saccharomyces cerevisiae [19] = assay: Antifungal activity against Saccharomyces cerevisiae BY4741 harboring JJJ3/DPH4 YJR097W mutant gene by spectrophotometry; type: functional; method in brief: as §3
Saccharomyces cerevisiae [20] = assay: Antifungal activity against Saccharomyces cerevisiae BY4741 harboring RPL12B YDR418W mutant gene by spectrophotometry; type: functional; method in brief: as §1
Saccharomyces cerevisiae [21] = assay: Antifungal activity against Saccharomyces cerevisiae BY4741 harboring DLT1 YMR126C mutant gene by spectrophotometry; type: functional; method in brief: as §3
Saccharomyces cerevisiae [22] = assay: Antifungal activity against Saccharomyces cerevisiae BY4741 harboring DAL7 YIR031C mutant gene by spectrophotometry; type: functional; method in brief: as §3
Saccharomyces cerevisiae [23] = assay: Antifungal activity against Saccharomyces cerevisiae BY4741 harboring COX11 YPL132W mutant gene by spectrophotometry; type: functional; method in brief: as §3
Saccharomyces cerevisiae [24] = assay: Antifungal activity against Saccharomyces cerevisiae BY4741 harboring ARN1 YHL040C mutant gene by spectrophotometry; type: functional; method in brief: as §3
Saccharomyces cerevisiae [25] = assay: Antifungal activity against Saccharomyces cerevisiae BY4741 harboring YBL100C mutation assessed as reduction in fungal growth at 2 ng/ml by spectrophotometry; type: functional, organism-based
Method in brief: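 Deletion strains (BY4741 background) pre-grown 3 days at 28°C in YPD + G418 (150 mg/liter), then pin-replicated into SC liquid containing 2 ng/ml GM193663 or no drug. 28°C, OD595 every 24 h over 5 days; growth scored against wild type on same plate and against drug-free mutant control; hits retested at least in duplicate at 2 ng/ml.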

Saccharomyces cerevisiae [26] = assay: Antifungal activity against Saccharomyces cerevisiae BY4741 assessed as reduction in fungal growth up to 500 ng/ml for 72 hrs by spectrophotometry; type: functional, organism-based
Method in brief: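 BY4741 grown overnight in SC (synthetic complete) medium, then inoculated into microtiter wells of SC medium containing successive twofold dilutions of sordarin starting at 500 ng/ml (range 0–500 ng/ml). Cultures incubated at 28°C, and growth followed as a growth inhibition curve.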

Saccharomyces cerevisiae [27] = assay: Antifungal activity against Saccharomyces cerevisiae BY4741 harboring SHE2 YKL130C mutant gene by spectrophotometry; type: functional; method in brief: as §1
Saccharomyces cerevisiae [28] = assay: Antifungal activity against Saccharomyces cerevisiae BY4741 harboring LDB17 YDL146W mutant gene by spectrophotometry; type: functional; method in brief: as §3
Saccharomyces cerevisiae [29] = assay: Antifungal activity against Saccharomyces cerevisiae BY4741 harboring deletion mutation in dph3 gene at 300 to 500 ng/ml after 24 hrs by liquid growth assay; type: functional
Saccharomyces cerevisiae [30] = assay: Antifungal activity against Saccharomyces cerevisiae BY4741 harboring RPS4A YJR145C mutant gene by spectrophotometry; type: functional; method in brief: as §1
Saccharomyces cerevisiae [31] = assay: Antifungal activity against Saccharomyces cerevisiae BY4741 harboring YER184C mutation in unknown gene by spectrophotometry; type: functional; method in brief: as §2
Saccharomyces cerevisiae [32] = assay: Antifungal activity against Saccharomyces cerevisiae BY4741 harboring YDR008C mutation by spectrophotometry; type: functional; method in brief: as §1
Saccharomyces cerevisiae [33] = assay: Antifungal activity against Saccharomyces cerevisiae BY4741 harboring RPL16B YNL069C mutant gene by spectrophotometry; type: functional; method in brief: as §1
Saccharomyces cerevisiae [34] = assay: Antifungal activity against Saccharomyces cerevisiae BY4741 harboring MRPL37 YBR268W mutant gene by spectrophotometry; type: functional; method in brief: as §1
Saccharomyces cerevisiae [35] = assay: Antifungal activity against Saccharomyces cerevisiae BY4741 harboring MSR1 YHR091C mutant gene by spectrophotometry; type: functional; method in brief: as §1

CO[C@H]1[C@@H](O)[C@H](O)[C@H](OC[C@@]23C[C@@H]4[C@H](C)CC[C@H]4[C@@]4(C=O)CC2C=C(C(C)C)[C@@]34C(=O)O)O[C@@H]1C [SORDARIN]
50%: Activity (Saccharomyces cerevisiae [29])
inactive: MIC (Saccharomyces cerevisiae [5])
active: Activity (Saccharomyces cerevisiae [25]) | Activity (Saccharomyces cerevisiae [26])
> 0.0625 µg/mL: MIC (Saccharomyces cerevisiae [3]) | MIC (Saccharomyces cerevisiae [30])
> 0.125 µg/mL: MIC (Saccharomyces cerevisiae [1]) | MIC (Saccharomyces cerevisiae [7]) | MIC (Saccharomyces cerevisiae [8]) | MIC (Saccharomyces cerevisiae [9]) | MIC (Saccharomyces cerevisiae [13]) | MIC (Saccharomyces cerevisiae [19]) | MIC (Saccharomyces cerevisiae [21]) | MIC (Saccharomyces cerevisiae [22]) | MIC (Saccharomyces cerevisiae [23]) | MIC (Saccharomyces cerevisiae [27]) | MIC (Saccharomyces cerevisiae [28]) | MIC (Saccharomyces cerevisiae [31]) | MIC (Saccharomyces cerevisiae [33]) | MIC (Saccharomyces cerevisiae [35])
> 0.5 µg/mL: MIC (Saccharomyces cerevisiae [2]) | MIC (Saccharomyces cerevisiae [4]) | MIC (Saccharomyces cerevisiae [6]) | MIC (Saccharomyces cerevisiae [10]) | MIC (Saccharomyces cerevisiae [11]) | MIC (Saccharomyces cerevisiae [12]) | MIC (Saccharomyces cerevisiae [14]) | MIC (Saccharomyces cerevisiae [15]) | MIC (Saccharomyces cerevisiae [16]) | MIC (Saccharomyces cerevisiae [17]) | MIC (Saccharomyces cerevisiae [18]) | MIC (Saccharomyces cerevisiae [20]) | MIC (Saccharomyces cerevisiae [24]) | MIC (Saccharomyces cerevisiae [32]) | MIC (Saccharomyces cerevisiae [34])

— ChEMBL document CHEMBL1275408, “A chemical genomic screen in Saccharomyces cerevisiae reveals a role for diphthamidation of translation elongation factor 2 in inhibition of protein synthesis by sordarin” (2008)
